Test results published in ChEMBL document CHEMBL1126713, “Nonpeptide angiotensin II receptor antagonists. 1. Synthesis and in vitro structure-activity relationships of 4-[[[(1H-pyrrol-1-ylacetyl)amino]phenyl]methyl]imidazole derivatives as angiotensin II receptor antagonists” (J Med Chem, 1993).

Target: T1, Type-1 angiotensin II receptor B (Rattus norvegicus) (UniProt P29089)
T1 sequence (whole entry): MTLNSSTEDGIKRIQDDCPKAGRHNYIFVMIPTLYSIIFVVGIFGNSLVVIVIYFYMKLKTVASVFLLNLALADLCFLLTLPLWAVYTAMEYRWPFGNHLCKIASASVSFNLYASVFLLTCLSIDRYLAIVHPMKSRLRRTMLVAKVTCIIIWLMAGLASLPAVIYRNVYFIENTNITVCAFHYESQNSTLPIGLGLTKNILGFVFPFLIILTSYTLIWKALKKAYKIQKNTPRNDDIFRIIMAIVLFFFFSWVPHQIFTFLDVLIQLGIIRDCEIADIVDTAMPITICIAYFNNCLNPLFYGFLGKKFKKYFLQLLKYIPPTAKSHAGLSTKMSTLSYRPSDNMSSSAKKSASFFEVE
Assay: Binding affinity against angiotensin II (AT1 receptor) from rat liver expressed as % inhibition at 10 e -7 M
Details: not given

Row | SMILES | inhibition [%]
1 | CCCCc1nc(Cl)c(CC(=O)O)n1Cc1ccc(NC(=O)CCc2ccccc2)cc1 | 7.8
2 | CCCCc1nc(Cl)c(C(=O)OC)n1Cc1ccc(NC(=O)[C@H](Cc2ccccc2)n2cccc2C(=O)OC)cc1 | 15
3 | CCCCc1nc(Cl)c(CO)n1Cc1ccc(NC(=O)[C@H](Cc2ccccc2)n2cccc2)cc1 | 8.1
4 | CCCCc1nc(Cl)c(C(=O)OC)n1Cc1ccc(NC(=O)[C@H](Cc2cccs2)n2cccc2)cc1 | 2.5
5 | CCCCc1nc(Cl)c(CC(=O)OC)n1Cc1ccc(NC(=O)[C@H](Cc2ccccc2)n2cccc2C)cc1 | 14.8
6 | CCCCc1ncc(C(=O)OC)n1Cc1ccc(NC(=O)[C@H](Cc2ccccc2)n2cccc2C(=O)OC)cc1 | 33
7 | CCCCc1nc(Cl)c(CC(=O)OC)n1Cc1ccc(NC(=O)[C@H](Cc2ccccc2)n2ccc(C(=O)OCC)c2)cc1 | 7.2
8 | CCCCc1nc(Cl)c(C(=O)OC)n1Cc1ccc(NC(=O)[C@H](Cc2cccs2)n2cccc2C(=O)OC)cc1 | 11

Organism: Oryctolagus cuniculus
Assay: Inhibition of Angiotensin II induced contraction of isolated rabbit aortic rings
Type: functional
Details: Aorta
Summary of the method: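 Thoracic aortic rings, 4–5 mm, from New Zealand White rabbits (3–4 kg) were held in PSS at 37 °C under 95% O2/5% CO2, with isometric force recorded. Rings were equilibrated 1.5 h, primed with 122 mM KCl and given two 10^-8 M AII control contractions. Compound in DMSO was incubated 10 min before the AII concentration–response was repeated. IC50 is the concentration halving AII contraction relative to the averaged controls.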

Row | SMILES | IC50 [nM]
9 | CCCCc1nc(Cl)c(CO)n1Cc1ccc(NC(=O)[C@H](Cc2ccccc2)n2cccc2C(=O)O)cc1 | 17000
10 | CCCCc1nc(Cl)c(CC(=O)O)n1Cc1ccc(NC(=O)[C@H](Cc2ccccc2)n2cccc2C(=O)O)cc1 | 520
11 | CCCCc1nc(Cl)c(CC(=O)O)n1Cc1ccc(NC(=O)[C@H](Cc2ccccc2)n2ccc(C(=O)OCC)c2)cc1 | 14000
12 | CCCCc1nc(Cl)c(CC(=O)O)n1Cc1ccc(NC(=O)[C@H](Cc2ccccc2)n2cccc2)cc1 | 6300
13 | CCCCc1nc(Cl)c(C(=O)O)n1Cc1ccc(NC(=O)[C@H](Cc2ccccc2)n2cccc2C(=O)O)cc1 | 550
14 | CCCCc1nc(Cl)c(CCC(=O)O)n1Cc1ccc(NC(=O)[C@H](Cc2ccccc2)n2cccc2C(=O)O)cc1 | 220
15 | CCCCc1ncc(C(=O)O)n1Cc1ccc(NC(=O)[C@H](Cc2ccccc2)n2cccc2C(=O)O)cc1 | 110
16 | CCCCc1nc(Cl)c(CC(=O)O)n1Cc1ccc(NC(=O)[C@H](Cc2ccccc2)n2cccc2C)cc1 | 6400

Target: T2, Type-1 angiotensin II receptor B (Rattus norvegicus, UniProt P29089)
T2 sequence (P29089 whole entry): T1 sequence (whole entry)
Assay: Binding affinity against angiotensin II receptor type 1 (AT1) from rat liver.
Details: not given
Summary of the method: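 Compounds were added from DMSO at 100× the final concentration. Samples were filtered on glass-fiber filters presoaked in Tris pH 7.7 with bacitracin and scintillation-counted. Nonspecific binding used 10 μM saralasin. IC50 came from nonlinear mass-action fits of five or six doses or more (mean ± SEM).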

Row | SMILES | IC50 [nM]
17 | CCCCc1nc(Cl)c(C(=O)O)n1Cc1ccc(NC(=O)[C@H](Cc2cccs2)n2cccc2)cc1 | 670
18 | CCCCc1nc(Cl)c(CO)n1Cc1ccc(NC(=O)C(=O)c2ccccc2)cc1 | 10900
19 | CCCCc1nc(Cl)c(CO)n1Cc1ccc(NC(=O)[C@H](CCCC)n2cccc2C(=O)OC)cc1 | 590
20 | CCCCc1nc(Cl)c(CC(=O)O)n1Cc1ccc(NC(=O)[C@H](Cc2cccs2)n2cccc2C(=O)O)cc1 | 24
21 | CCCCc1nc(-n2cccc2)c(C(=O)O)n1Cc1ccc(NC(=O)[C@H](Cc2ccccc2)n2cccc2C(=O)O)cc1 | 340
22 | CCCCc1nc(Cl)c(CO)n1Cc1ccc(NC(=O)[C@H](Cc2ccccc2)n2cccc2C(=O)O)cc1 | 180
23 | CCCCc1nc(Cl)c(CC(=O)OC)n1Cc1ccc(NC(=O)[C@H](Cc2ccccc2)n2ccc(C(=O)OCC)c2C)cc1 | 1470
24 | CCCCc1nc(Cl)c(CC(=O)O)n1Cc1ccc(NC(=O)[C@H](Cc2ccccc2)n2ccc(C(=O)OCC)c2)cc1 | 240
25 | CCCCc1nc(Cl)c(CC(=O)O)n1Cc1ccc(NC(=O)[C@H](Cc2ccccc2)n2cccc2)cc1 | 210
26 | CCCCc1nc(Cl)c(C(=O)O)n1Cc1ccc(-c2ccccc2C(=O)O)cc1 | 92
27 | CCCCc1nc(Cl)c(CC(=O)OC)n1Cc1ccc(NC(=O)[C@H](Cc2ccccc2)n2cccc2C(=O)OC)cc1 | 500
28 | CCCCc1nc(Cl)c(CO)n1Cc1ccc(-c2ccccc2C(=O)O)cc1 | 300
29 | CCCCc1nc(Cl)c(CCC(=O)OC)n1Cc1ccc(NC(=O)[C@H](Cc2ccccc2)n2cccc2C(=O)OC)cc1 | 210
30 | CCCCc1nc(Cl)c(C(=O)O)n1Cc1ccc(NC(=O)[C@H](Cc2ccccc2)n2cccc2C(=O)O)cc1 | 80
31 | CCCCc1nc(Cl)c(C(=O)O)n1Cc1ccc(NC(=O)[C@H](Cc2cccs2)n2cccc2C(=O)O)cc1 | 180
32 | CCCCc1nc(Cl)c(CO)n1Cc1ccc(NC(=O)Cn2cccc2C(=O)OC)cc1 | 8370

Row | SMILES | IC50 [nM]
33 | CCCCc1nc(Cl)c(CCC(=O)O)n1Cc1ccc(NC(=O)[C@H](Cc2ccccc2)n2cccc2C(=O)O)cc1 | 22
34 | CCCCc1nc(Cl)c(CO)n1Cc1ccc(NC(=O)C(C#N)Cc2ccccc2)cc1 (configuration not stated) | 2600
35 | CCc1nc2c(C)cc(C)nc2n1Cc1ccc(NC(=O)[C@H](Cc2ccccc2)n2cccc2C(=O)OC)cc1 | 330
36 | CCc1nc2c(C)cc(C)nc2n1Cc1ccc(NC(=O)[C@H](Cc2ccccc2)n2cccc2C(=O)O)cc1 | 60
37 | CCCCc1nc(Cl)c(CO)n1Cc1ccc(NC(=O)C(Cc2ccccc2)c2nn[nH]n2)cc1 (configuration not stated) | 2600
38 | CCCCc1ncc(C(=O)O)n1Cc1ccc(NC(=O)[C@H](Cc2ccccc2)n2cccc2C(=O)O)cc1 | 20
39 | CCCCc1nc(Cl)c(CC(=O)O)n1Cc1ccc(NC(=O)[C@H](Cc2ccccc2)n2cccc2C)cc1 | 140
40 | CCCCc1nc(Cl)c(CC(=O)O)n1Cc1ccc(NC(=O)[C@H](Cc2ccccc2)n2cc(C#N)c3ccccc32)cc1 | 1290
41 | CCCCc1nc2c(C)cccc2n1Cc1ccc(NC(=O)[C@H](Cc2ccccc2)n2cccc2C(=O)O)cc1 | 930
42 | CCCCc1nc(Cl)c(CC(=O)O)n1Cc1ccc(NC(=O)[C@H](Cc2ccccc2)n2ccc(C(=O)OCC)c2C)cc1 | 140
43 | CCCCc1nc(-n2cccc2)c(C(=O)OCC)n1Cc1ccc(NC(=O)[C@H](Cc2ccccc2)n2cccc2C(=O)O)cc1 | 2500
44 | CCCCc1nc(Cl)c(CC(=O)OC)n1Cc1ccc(NC(=O)[C@H](Cc2cccs2)n2cccc2C(=O)OC)cc1 | 800
45 | CCCCc1nc(Cl)c(CO)n1Cc1ccc(NC(=O)[C@H](Cc2ccccc2)n2cccc2C(=O)OC)cc1 | 210
46 | CCCCc1nc(Cl)c(CO)n1Cc1ccc(NC(=O)[C@H](c2ccccc2)n2cccc2C(=O)OC)cc1 | 1120
47 | CCCCc1nc(Cl)c(CC(=O)O)n1Cc1ccc(NC(=O)[C@H](Cc2ccccc2)n2c(C)ccc2C)cc1 | 370
